Measured values published in ChEMBL document CHEMBL2375304, “Synthesis and anticancer activity of novel 2-pyridyl hexahyrocyclooctathieno[2,3-d]pyrimidine derivatives” (2013).

What was measured:
Assay type in all cases: functional
M14 = assay: Growth inhibition of human M14 cells at 10^-5 M after 48 hrs by Sulforhodamine B assay relative to control; conditions: M14, 48 h, read-out: GI
How it was run: (§1)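 Single-dose screen at 10⁻⁵ M. Cells are preincubated 24 h at 37 °C in 5% CO2, then exposed to the compound, diluted from a DMSO stock into medium with gentamicin, for 48 h. Adherent cells are fixed with cold TCA (final 10%) and suspension cells with TCA (final 16%). Cells are stained with 0.4% SRB in 1% acetic acid and bound dye is read at 515 nm. Percent growth inhibition is taken against control wells and time-zero plates.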

SF-539 = assay: Growth inhibition of human SF539 cells at 10^-5 M after 48 hrs by Sulforhodamine B assay relative to control; conditions: SF-539, 48 h, read-out: GI
How it was run: (§2)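 Single-dose primary screen at 10⁻⁵ M across 49 lines. Cells were plated 24 h beforehand, with a TCA-fixed time-zero plate, then exposed 48 h at 37 °C, 5% CO2. Cells were fixed with cold TCA, stained with SRB and read at 515 nm. Percent growth was calculated against time-zero and untreated-control absorbances.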

HT-29 = assay: Growth inhibition of human HT-29 cells at 10^-5 M after 48 hrs by Sulforhodamine B assay relative to control; conditions: HT-29, 48 h, read-out: GI; how it was run: as §1
[1] = Growth inhibition of human HCC2998 cells at 10^-5 M after 48 hrs by Sulforhodamine B assay relative to control; conditions: HCC 2998, 48 h, read-out: GI; how it was run: as §1
NCI-H23 = assay: Growth inhibition of human NCI-H23 cells at 10^-5 M after 48 hrs by Sulforhodamine B assay relative to control; conditions: NCI-H23, 48 h, read-out: GI; how it was run: as §2
K562 = assay: Growth inhibition of human K562 cells at 10^-5 M after 48 hrs by Sulforhodamine B assay relative to control; conditions: K562, 48 h, read-out: GI; how it was run: as §1
HL-60(TB) = assay: Growth inhibition of human HL-60(TB) cells at 10^-5 M after 48 hrs by Sulforhodamine B assay relative to control; conditions: HL-60, 48 h, read-out: GI
How it was run: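 First-stage single-dose screen at 10⁻⁵ M. Cells pre-incubated 24 h at 37 °C, 5% CO2, then exposed to drug for 48 h. Settled cells fixed with TCA (final 16%), SRB-stained and read at 515 nm. Percentage growth inhibition is derived from treated, untreated control and time-zero absorbances.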

CCRF-CEM = assay: Growth inhibition of human CCRF-CEM cells at 10^-5 M after 48 hrs by Sulforhodamine B assay relative to control; conditions: read-out: GI; how it was run: as §1
DU-145 = assay: Growth inhibition of human DU145 cells at 10^-5 M after 48 hrs by Sulforhodamine B assay relative to control; conditions: DU-145, 48 h, read-out: GI; how it was run: as §1
PC-3 = assay: Growth inhibition of human PC3 cells at 10^-5 M after 48 hrs by Sulforhodamine B assay relative to control; conditions: PC-3, 48 h, read-out: GI; how it was run: as §2
786-0 = assay: Growth inhibition of human 786-0 cells at 10^-5 M after 48 hrs by Sulforhodamine B assay relative to control; conditions: 786-0, 48 h, read-out: GI; how it was run: as §1
OVCAR-3 = assay: Growth inhibition of human OVCAR3 cells at 10^-5 M after 48 hrs by Sulforhodamine B assay relative to control; conditions: OVCAR-3, 48 h, read-out: GI; how it was run: as §2
SK-MEL-28 = assay: Growth inhibition of human SK-MEL-28 cells at 10^-5 M after 48 hrs by Sulforhodamine B assay relative to control; conditions: SK-MEL-28, 48 h, read-out: GI; how it was run: as §2
Malme-3M = assay: Growth inhibition of human MALME-3M cells at 10^-5 M after 48 hrs by Sulforhodamine B assay relative to control; conditions: read-out: GI; how it was run: as §1

CN1CCN(c2nc(-c3ccccn3)nc3sc4c(c23)CCCCCC4)CC1
inhibition of growth at 10 µM (M14): 6.12%
inhibition of growth at 10 µM (SF-539): 37.4%
inhibition of growth at 10 µM (HT-29): 5.9%
inhibition of growth at 10 µM [1]: 4.02%
inhibition of growth at 10 µM (NCI-H23): 16%
inhibition of growth at 10 µM (K562): 20%
inhibition of growth at 10 µM (HL-60(TB)): 4.37%
inhibition of growth at 10 µM (CCRF-CEM): 5.41%
inhibition of growth at 10 µM (DU-145): -11.6%
inhibition of growth at 10 µM (PC-3): 15.3%
inhibition of growth at 10 µM (786-0): 10%
inhibition of growth at 10 µM (OVCAR-3): -5.6%
inhibition of growth at 10 µM (SK-MEL-28): -5.08%
inhibition of growth at 10 µM (Malme-3M): -0.36%

Clc1nc(-c2ccncc2)nc2sc3c(c12)CCCCCC3
inhibition of growth at 10 µM (M14): -7.52%
inhibition of growth at 10 µM (SF-539): 6.69%
inhibition of growth at 10 µM (HT-29): -1.58%
inhibition of growth at 10 µM [1]: -12.3%
inhibition of growth at 10 µM (NCI-H23): 3.14%
inhibition of growth at 10 µM (K562): 13.6%
inhibition of growth at 10 µM (HL-60(TB)): 3.12%
inhibition of growth at 10 µM (CCRF-CEM): 23.8%
inhibition of growth at 10 µM (DU-145): 8.02%
inhibition of growth at 10 µM (PC-3): 0.63%
inhibition of growth at 10 µM (786-0): 0.46%
inhibition of growth at 10 µM (OVCAR-3): -5.97%
inhibition of growth at 10 µM (SK-MEL-28): -4.12%
inhibition of growth at 10 µM (Malme-3M): 7.42%
